The sample as a whole holds a higher share of hits than the screen did.
CDK5 p35 inh = blocks human CDK5/p35 kinase activity; inhibition, % at 10 µM; Recombinant CDK5/p35, ADP-Glo luminescence, 60 min; Q00535+Q15078; 0.01% of 330,000 active;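 active = highest replicate inhibition of at least 50% and at least 75% of replicates reaching 50%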;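 also: plate controls were DMSO neutral control for no effect and GW8510 at 10 µM for full effect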
Dyrk1A ADPGlo = Dyrk1A (rat) kinase inhibition; ADP-Glo luminescence, NFATc1 peptide; inhibition, % at 12.5 µM; Q63470; 0.43% of 310,000 active; AID 504441; in the data active = inhibition above about 50%;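 also: plate controls were vehicle with enzyme for no effect and no enzyme for full effect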
GSK3beta inhib = inhibitors of human GSK3beta kinase; P49841; GST-GSK3beta kinase, ADP-Glo luminescence, 60 min; hits give low values; activity score (negative = inhibition), % at 10 µM; 0.038% of 300,000 active; AID 2097;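 active = more than half of replicate wells score below -50%, meaning over 50% inhibition versus plate controls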;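 also: 0% = median DMSO wells and -100% = median GW8510 positive control wells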
Target sequence (P49841 whole entry, looked up): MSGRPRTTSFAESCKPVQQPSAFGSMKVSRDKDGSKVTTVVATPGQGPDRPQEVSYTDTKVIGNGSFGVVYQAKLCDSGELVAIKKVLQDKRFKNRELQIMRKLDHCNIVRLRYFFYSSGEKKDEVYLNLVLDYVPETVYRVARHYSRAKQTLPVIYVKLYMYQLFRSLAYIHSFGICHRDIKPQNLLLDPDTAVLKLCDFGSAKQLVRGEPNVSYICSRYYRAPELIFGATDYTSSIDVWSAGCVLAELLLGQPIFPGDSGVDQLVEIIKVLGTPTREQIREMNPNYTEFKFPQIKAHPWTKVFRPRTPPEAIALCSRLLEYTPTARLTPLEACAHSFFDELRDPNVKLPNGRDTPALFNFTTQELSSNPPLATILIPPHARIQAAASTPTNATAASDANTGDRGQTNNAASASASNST
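Test system: GST-tagged human GSK3beta kinase, cell-free; evaluation: activity score scaled between in-plate DMSO and GW8510 controls; measured by: ADP-Glo luminescence; incubation: 60 min reaction, RT; benchmarks: DMSO and 20 µM GW8510; reagent: peptide substrate plus 25 µM ATP (final); medium: Tris/MgCl2 kinase buffer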
GSK3A inh = inhibitors of human GSK-3 alpha kinase; ADP-Glo luminescence, 60 min; P49840; 0.1% of 320,000 active; inhibition, % at 10 µM;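 active = more than half of replicates show inhibition above 20%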;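 also: GST-tagged GSK-3 alpha with peptide substrate and 25 µM ATP; 0% = DMSO neutral wells and 100% = GW8510 positive control wells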
STK33 kinase inh = blocks human STK33 kinase activity; AID 2661; 0.073% of 320,000 active; purified STK33, MBP phosphorylation, ADP-Glo luminescence; inhibition, % at 10 µM;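 active = inhibition at or above 25%, using the most active replicate where run in duplicate; inactive = inhibition below 25%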
* hit, by the source's call; / = no result shown.

SMILES | CDK5 p35 inh | Dyrk1A ADPGlo | GSK3beta inhib | GSK3A inh | STK33 kinase inh
COc1ccc(OCC(=O)NCCNC(=O)c2cccnc2)cc1 | 0 | -3 | -1 | -1 | -4
O=C1CCC(=O)c2ccc3c4c(ccc1c24)CC3 | -1 | 24 | / | / | /
COc1ccc(CNc2nc3ccccc3s2)cc1OC | -1 | 6 | 4 | 2 | 89*
O=c1c2c([nH]c3ccc(Br)cc13)CCCC2 | 0 | -8 | -22 | -3 | 0
Cc1ccc(-c2nn(-c3ccccc3)cc2CO)cc1 | 0 | 0 | 1 | -2 | -1
Cc1cc(N)c2ccccc2n1 | -1 | -2 | 0 | -1 | 0
Cc1cc(C(=O)CSc2nncs2)c(C)n1Cc1ccco1 | 0 | -2 | 2 | 2 | 1
CCCCC(=O)Nc1ncc([N+](=O)[O-])s1 | 7 | 15 | -61* | 81* | -1
O=C1NCCCc2c1oc1cc(Br)c(O)c(Br)c21 | 4 | 66* | 0 | 36 | 12
CC(C)NCc1c(O)c(Br)cc2oc3c(c12)CCCC3 | -1 | 4 | / | / | /
COc1ccc(Nc2nc(N)c(C(=O)c3ccc(F)cc3)s2)cc1 | 6 | -3 | -45 | 62* | 3
O=C(O)c1ccc(N=Nc2c(O)[nH]c3ccc(Br)cc23)cc1 | -4 | 9 | 2 | 64* | 1
COc1cc(C)c(S(=O)(=O)NOCc2ccccc2)c(C)c1C | 1 | 4 | -2 | -2 | 0
CC(C)CC(=O)Nc1ncc([N+](=O)[O-])s1 | 5 | 14 | -1 | 80* | 1
CCN(CC)S(=O)(=O)c1ccc(N2CCCC2)c(NC(=O)c2ccc(N3CCCC3=O)cc2)c1 | 0 | 14 | 0 | -2 | -2
COc1ccc(OC)c(Nc2nc(NCCCN(C)C)nc(N)c2[N+](=O)[O-])c1 | -9 | 39 | -65* | 88* | 14
CC1CCCCN1CCNC(=O)c1cc2c(=O)n(C)c3ccccc3c2n1C (stereo unspecified) | 1 | 50* | 0 | 0 | 4
COCCNc1nc(N)c([N+](=O)[O-])c(NC2CCCCC2)n1 | -1 | 3 | -19 | 61* | 1
C=CCn1c(SCC(=O)Nc2ccc3c(c2)OCCO3)nc2cc(C(=O)O)ccc2c1=O | 0 | 26 | / | 1 | 0
Cc1[nH]nc2c1C(c1ccsc1)C1=C(CC(C)(C)CC1=O)N2 (stereo unspecified) | 9 | 8 | -77* | 84* | 4
CC(C)(C)OC(=O)N1CCC(NC(=O)c2[nH]cnc2C(=O)Nc2ccon2)CC1 | 0 | -7 | / | 72* | -1
Cc1[nH]nc2c1C(c1cccs1)C1=C(CCCC1=O)N2 (stereo unspecified) | 4 | 5 | -50* | 70* | 8
Cc1nn(-c2nccs2)c2c1C(=O)CC(C)(C)C2Br (stereo unspecified) | 56* | -1 | / | / | /
Cc1ccc2nc(NC(=O)COC(=O)c3ccc(Br)o3)sc2c1 | 0 | 40 | / | -1 | 3
N#C/C(=C\c1cccs1)c1nc2ccccc2[nH]1 | 1 | 2 | -4 | -1 | -1
SMILES | CDK5 p35 inh | Dyrk1A ADPGlo | GSK3beta inhib | GSK3A inh | STK33 kinase inh
CCN(CC)c1ccc(/C=C2/C(=O)c3ccc(C(=O)O)cc3C2=O)cc1 | 6 | 4 | / | 23 | 78*
Cc1cccc(N2CCN(CCCNC(=O)c3ccc(NC(=O)C4=CSCCO4)cc3)CC2C)c1 (stereo unspecified) | -2 | -1 | 1 | -1 | 46*
CCOC(=O)C1=C(C)Nc2ncnn2C1c1c[nH]c2ccccc12 (stereo unspecified) | 5 | -2 | -74* | 71* | -1
COc1cccc2c1cc1c(=O)n(CC(=O)NCCCN3CCCCC3)nc(C)n12 | 1 | -2 | -60* | -1 | 0
Nc1nc(-c2ccco2)nn1C(=O)c1ccc([N+](=O)[O-])cc1 | -7 | 2 | 2 | -2 | -1
CCOC(=O)Cc1ncccc1C(=O)Nc1ccc(Oc2ccccc2)cc1 | -1 | -9 | 5 | -1 | -1
N#CCCn1cc(/C=N/O)c(-c2cccc([N+](=O)[O-])c2)n1 | 3 | 20 | -26 | 64* | 0
Cc1ccc(-n2c(=O)c3c4c(sc3n3c(=S)[nH]nc23)CCC4)cc1 | 2 | 23 | 1 | -6 | 0
O=C(O)CCn1cc(/C=N/O)c(-c2cccc([N+](=O)[O-])c2)n1 | 0 | 14 | -66* | 78* | 8
CSc1ncc(F)c(N(CCO)CCO)n1 | 0 | 2 | 1 | -1 | -4
CNc1nc(N)c([N+](=O)[O-])c(NCC2CCCO2)n1 (stereo unspecified) | 1 | / | -27 | 47 | 4
COc1ccc(-c2cc(=O)[nH]c(=O)[nH]2)cc1 | -1 | 29 | 1 | 7 | 1
O=C(Nc1ccccc1O)c1csc2c1CCCC2 | 2 | 4 | 2 | -1 | -2
Nc1nc(NCCOCCO)nc(NCC2CCCO2)c1[N+](=O)[O-] (stereo unspecified) | 1 | -3 | -60* | 60* | -1
Nc1c(C(=O)CSc2ncccn2)c(=O)[nH]c(=O)n1C1CC1 | -1 | 0 | / | -3 | 0
COc1ccc(C2CC(c3cccs3)=NN2C(=O)CSc2nc(=O)n3cc(C)ccc3n2)cc1 (stereo unspecified) | 1 | -4 | 1 | -3 | 0
COc1ccc(CNC(=O)CCCC(=O)Nc2cccc(Br)c2)cc1 | 0 | 5 | -1 | -1 | 0
O=C1c2cc(O)cc(O)c2C(=O)c2c1cc(O)c([C@@H](CO)CCO)c2O | 2 | 24 | -6 | 15 | 12
COc1ccc2oc(C(=O)OC(C)C(=O)N3C(C)CCCC3C)c(C)c2c1 (stereo unspecified) | -1 | 3 | / | -3 | -1
NCCCNc1nc(N)c([N+](=O)[O-])c(NC2CCCCC2)n1 | -1 | 8 | 1 | 73* | 2
N#Cc1c2n(c3c(=O)[nH]cnc13)CCCC2 | 3 | 2 | 1 | 20 | 2
C/C=C/C=C/[C@H]1Cc2cc(O)cc(O)c2O1 | / | / | -1 | 0 | -1
Cc1c(C(=O)OCC(=O)N2c3ccccc3CC2C)oc2ccccc12 (stereo unspecified) | 1 | 0 | -4 | 8 | 33*
Oc1ccc(/C=C/c2ccnc3ccccc23)cc1 | -2 | -4 | -3 | -2 | 25*
Nc1nc(NC2CCCCC2)nc(NCCO)c1[N+](=O)[O-] | 1 | 2 | -58* | 86* | 3
Cc1cn(C2OC(COC(=O)c3ccccc3)C(O)C2Cl)c(=O)[nH]c1=O (stereo unspecified) | 0 | 13 | 0 | 5 | 3
COc1ccc(C(=O)Nc2ccc(O)c3ccccc23)cc1OC | -3 | -4 | 2 | 1 | -3
O=C(c1ccc2c3n(nc2c1)-c1ccccc1CO3)N1CCCCC1 | 34 | 44 | -19 | 32 | 27*
C/C(=N/Nc1ccnc2cc(Cl)ccc12)c1ccc(O)cc1 | -2 | 11 | 0 | 0 | 32*
Oc1ccccc1/C=N/n1c(-c2ccccc2)n[nH]c1=S | 13 | 36 | -1 | 10 | 9

High-throughput results deposited in PubChem BioAssay by Broad Institute.
